Assay outcomes (PubChem BioAssay)
Rows were chosen to be rich in hits. Some 1.8% of all compounds tested hit in one or more screens of this group.
NPY Y2 blocker: NPY-Y2 (human) receptor antagonism; NPY-Y2 expressing cells, antagonist mode; inhibition, % at 2.7 µM; hit rate 0.99% among 140,000; AID 793; in the data active means inhibition above about 17%;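 further: 0% = vehicle with agonist challenge and 100% = reference antagonist with challenge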
NPY1 pot ag: human NPY-Y1 potentiation or agonism, primary screen. NPY-Y1 expressing cells, potentiator/agonist activation. activation, % at 3.6 µM. hit rate 0.37% among 220,000; in the data active means activation above about 33%, passing the limit was not always enough;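 further: cells stimulated with NPY at EC10 then isoproterenol at EC100; 0% = low agonist plus stimulus and 100% = saturating agonist plus stimulus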
Target sequence (P25929 whole entry, looked up): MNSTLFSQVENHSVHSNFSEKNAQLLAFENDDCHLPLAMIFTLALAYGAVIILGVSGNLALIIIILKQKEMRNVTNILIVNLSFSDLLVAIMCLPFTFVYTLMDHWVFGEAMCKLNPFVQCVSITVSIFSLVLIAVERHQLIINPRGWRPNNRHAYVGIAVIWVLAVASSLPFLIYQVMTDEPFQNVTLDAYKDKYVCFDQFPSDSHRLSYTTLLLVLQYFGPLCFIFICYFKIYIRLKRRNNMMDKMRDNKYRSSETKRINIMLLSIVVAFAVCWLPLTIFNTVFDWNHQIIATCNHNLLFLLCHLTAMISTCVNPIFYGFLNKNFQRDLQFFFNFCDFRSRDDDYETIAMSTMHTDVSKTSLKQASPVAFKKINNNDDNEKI
NPY Y1 blocker: antagonists of human neuropeptide Y receptor Y1 | inhibition, % at 3.6 µM | HEK293-CNG Y1 cells, membrane potential fluorescence; NPY at EC95, then isoproterenol | hit rate 1% among 200,000 | P25929;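 active means inhibition above the campaign mean inhibition of all tested compounds plus 3 SD, cut at about 20% in these data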;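 further: 0% = DMSO wells given NPY plus isoproterenol and 100% = isoproterenol alone without NPY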
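Test system: HEK293 cells co-expressing NPY Y1 receptor and cyclic-nucleotide gated channel; Also added: NPY (25 nM), isoproterenol (1 µM), Ro 20-1724 (25 µM); Compound dosing: one concentration, 3.6 µM, in 0.4% DMSO; Timing: dye 3 h, compound 60 min room temperature, stimulation 45 min; Technique: Membrane-potential fluorescent dye readout.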
NPY-Y2 PAM-ag: human NPY-Y2 potentiation or agonism, primary screen | activation, % at 3.6 µM | P49146 | hit rate 0.45% among 220,000 | cells expressing NPY-Y2, potentiator/agonist read-out; in the data active means activation above about 27%;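 further: cells stimulated with NPY near EC25 plus isoproterenol at EC100; 0% = vehicle plus submaximal agonist and 100% = vehicle plus saturating agonist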
NPY1 antag ctr: antagonizes human NPY-Y1, counter-screen to NPY-Y2 antagonists; shares compounds with NPY Y2 blocker; hit rate 19% among 710; inhibition, % at 3.6 µM; cell-based NPY-Y1 antagonism counterscreen; AID 1256; in the data active means inhibition above about 20%;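 further: cells challenged with NPY then isoproterenol with cAMP sensed through a CNG channel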
NPY-Y2 ant conf: human NPY-Y2 antagonism, confirmation; AID 1257; hit rate 32% among 710; HEK293 NPY-Y2 CNG channel, membrane potential fluorescence; shares compounds with NPY Y2 blocker; inhibition, % at 2.8 µM;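 active means mean inhibition of triplicate wells above the hit cutoff set in the primary screen, cut at about 17% in these data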;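 further: 0% = DMSO with NPY challenge and 100% = BIIE0246 high control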
* hit, by the source's call; · = no result given.

SMILES | NPY Y2 blocker | NPY1 pot ag | NPY Y1 blocker | NPY-Y2 PAM-ag | NPY1 antag ctr | NPY-Y2 ant conf
Cn1c(C(=O)N(Cc2ccccc2)Cc2ccccn2)cc2sccc21 | 11 | 16 | -1 | 12 | · | ·
C=CCNc1nc(N2CCCC2)nc2ccccc12 | 20* | -33 | 11 | 4 | 19 | 19*
CCOC(=O)Cn1nc(-c2ccccc2)c2cnc3ccc(C)cc3c21 | 24* | -35 | 3 | 7 | 24* | 19*
CCOC(=O)c1cc2c(=O)n3ccccc3nc2n(CCCOC)c1=NC(C)=O | 21* | 4 | -1 | 8 | 1 | 3
CN(C)/C=C/C(=O)c1ccc(Cl)c([N+](=O)[O-])c1 | · | -5 | 2 | -6 | · | ·
Cc1cc(C)n(-c2nnc(C)n2/N=C/c2ccccc2OCc2ccccc2Cl)n1 | 18* | -4 | 11 | -3 | 20* | 11
CC(C)(C)c1ccc(NC(=O)Cn2cnc3cc([N+](=O)[O-])ccc3c2=O)cc1 | · | -25 | 9 | -7 | · | ·
Cc1cc(Br)c(NC(=O)c2c(-c3c(Cl)cccc3Cl)noc2C)c(Br)c1 | · | -12 | · | 0 | · | ·
CCN(CC)c1ccc(C2C(C(=O)OC(C)C)C(=O)CC(C)(O)C2C(=O)OC(C)C)cc1 (stereo not given) | 19* | -7 | 20 | 10 | 6 | 5
Cc1cc(N2CCC(C)CC2)nc(NCc2ccccc2)n1 | 17* | -37 | 14 | -20 | 33* | 33*
COCc1cc(C)nc(Oc2ccccc2)c1C#N | · | 4 | 2 | -1 | · | ·
O=C(NCc1n[nH]c(=S)n1-c1ccc(Br)cc1)c1ccc(S(=O)(=O)N2CCOCC2)cc1 | · | 8 | 1 | 5 | · | ·
CCOc1ccc(-n2cc(C(=O)Nc3cccc(Cl)c3)c3cc(OC)c(OC)cc3c2=O)cc1 | 18* | -62 | 13 | -30 | 12 | 20*
CN(C)C(=O)C(CCN1CCC(O)(c2ccc(Cl)cc2)CC1)(c1ccccc1)c1ccccc1 | 25* | -39 | 19 | 0 | 15 | 28*
Nc1nonc1C(=O)NCCNCc1ccccc1OCc1ccc(F)cc1 | 17* | -21 | 10 | -36 | 12 | 12
CCN1/C(=C2\OC(=S)N(C)C2=O)Sc2ccccc21 | 20* | 11 | -1 | 5 | -1 | 12
Cc1ccccc1C(=O)Oc1ccc(Br)cc1C(=S)N1CCCC1 | 17* | -23 | 7 | -7 | 14 | 10
COc1ccc(OC)c(CN2CCC(CO)(CCOc3ccccc3)CC2)c1 | · | -39 | 11 | -49 | · | ·
Cc1ccc(S(=O)(=O)N/N=C/c2cccn2-c2ccc(Cl)cc2)cc1 | 5 | -49 | 0 | -12 | · | ·
CCC(C)(C)n1nnnc1C(c1ccc(C)cc1)N1CCN(Cc2cccnc2)CC1 (stereo not given) | 0 | 6 | 9 | -5 | · | ·
O=[N+]([O-])c1ccc([N+](=O)[O-])c(Nc2ccc(N3CCOCC3)cc2)c1 | · | -1 | -6 | -8 | · | ·
c1ccc(CSc2nnc3ccc(-c4ccco4)nn23)nc1 | · | 6 | 2 | 3 | · | ·
CCCn1nnnc1NC(=O)COc1ccc(Br)cc1 | · | -12 | 11 | -21 | · | ·
Cc1ccc(OCC(=O)NC(=S)Nc2cccc(NC(=O)c3ccccc3)c2)cc1 | 37* | 4 | 2 | -6 | 14 | 17
CCOc1ccc(C(C(=O)NC2CCCC2)N(Cc2ccccc2)C(=O)c2nsc(Cl)c2Cl)cc1 (stereo not given) | 25* | -25 | 18 | -16 | 21* | 14
SMILES | NPY Y2 blocker | NPY1 pot ag | NPY Y1 blocker | NPY-Y2 PAM-ag | NPY1 antag ctr | NPY-Y2 ant conf
CC(C)(C(=O)c1ccccc1)/[N+]([O-])=C/c1ccc(Br)cc1 | 1 | 1 | 8 | 6 | · | ·
Fc1cccc(CSc2ccc(-c3ccc4c(c3)OCO4)nn2)c1 | 19* | -19 | 12 | -8 | 12 | 9
N#CC(C#N)=C1C=CC=CN1/C(=C\c1ccco1)C(=O)c1ccc(Cl)cc1 | 18* | -1 | -1 | -8 | 15 | 83*
NS(=O)(=O)c1ccc(CCNC(=O)COC(=O)/C=C/c2ccc(Cl)cc2)cc1 | · | -9 | 10 | -16 | · | ·
O=C(COc1ncnc2sccc12)N1CCN(C(=O)c2ccco2)CC1 | · | 2 | -1 | -6 | · | ·
O=C(CN(Cc1ccc2c(c1)OCO2)C(=O)CSc1nc2ccccc2o1)NC1CCCCC1 | 17* | -4 | 13 | -17 | 16 | 19*
CS(=O)(=O)N(CC(=O)N1CCN(Cc2ccc3c(c2)OCO3)CC1)Cc1ccc(Cl)cc1 | 23* | -15 | 15 | -7 | 9 | 4
O=C(COC(=O)c1ccc(-c2ccccc2)cc1)Nc1ccccc1-c1ccccc1 | 31* | 3 | -4 | 3 | 15 | 19*
CCC(=O)Nc1c(C#N)c2nc3ccccc3nc2n1C1CCCCC1 | 3 | -22 | 6 | -4 | · | ·
CC(C)COP(=O)(OCC(C)C)C(Nc1ccccc1)c1ccc2c(c1)OCO2 (stereo not given) | 20* | -6 | 17 | 13 | 11 | 6
COc1ccc(/C=C2\SC(=S)N(CC3CCCO3)C2=O)cc1 (stereo not given) | · | 11 | · | 10 | · | ·
Cc1cccc(OCC(=O)O/N=C(\N)c2ccc(Br)cc2)c1 | · | -1 | · | -12 | · | ·
N#Cc1nc(COc2ccc(Cl)cc2Cl)oc1N1CCN(c2ccccc2)CC1 | 17* | -14 | 13 | -16 | 29* | 21*
COC(=O)c1ccc(S(=O)(=O)c2ccccc2)c(N)c1 | 0 | -3 | 3 | -2 | · | ·
CCc1ccc([C@@H]2C[C@H]3CN(Cc4ccccc4OC)C(=O)[C@]34CCCN24)cc1 | · | -4 | 12 | 0 | · | ·
COc1ccc(NC(=S)N(CCc2c(C)[nH]c3ccc(C)cc23)Cc2cccs2)cc1 | 0 | 1 | 1 | -4 | · | ·
CC(C)N(Cc1nc(-c2ccccc2)no1)C(=O)c1ccc2c(c1)OCO2 | 7 | -37 | 7 | -15 | · | ·
CCCCNc1nc(=S)n(-c2ccccc2)c(C)c1C(C)=O | · | -4 | 0 | -15 | · | ·
Nc1nonc1-c1nc2ccccc2n1Cc1ccc(Cl)cc1 | 28* | 7 | 14 | 11 | 28* | 27*
CCc1cc(C(=O)c2ccc(OC)cc2)c(NC(=O)CC(C)(C)CC(=O)O)s1 | · | -7 | · | -7 | · | ·
Cc1cc(Oc2ccccc2)nc(NCc2ccccc2)n1 | 20* | -22 | 12 | -23 | 11 | 4
Cc1ccc(CNC(=O)c2cn(C3CCCCC3)c(=O)c3c2c2ccccc2n3C)o1 | 20* | -6 | 3 | -3 | 5 | 4
CC(C)c1ccc(/C=C/C(=O)NC(=S)Nc2ccc(CN3CCOCC3)cc2)cc1 | 21* | -1 | 3 | -7 | 25* | 72*
CC1CCN(C(=S)NC(=O)c2cccs2)CC1 | · | 9 | 4 | 1 | · | ·
O=C(C[n+]1ccc(C(=O)NCCCO)cc1)c1cccc(Br)c1 | · | -6 | · | 3 | · | ·
Cc1ccc(Nc2nc(N)nc(CSc3nc(C)cc(C)n3)n2)cc1 | 29* | 11 | 7 | 11 | 1 | 3
CCO[C@@H]1OC(C(=O)N2CCOCC2)=C[C@H](c2ccc(C(F)(F)F)cc2)[C@H]1CCCO | · | 5 | 0 | -14 | · | ·
O=C(C1CCN(Cc2ccc(Cl)cc2)CC1)N1CCN(C(c2ccccc2)c2ccccc2)CC1 | 20* | -28 | 3 | -4 | 9 | 32*
